Assay results taken from ChEMBL document CHEMBL1143957, “Inhibitory property of the Piper betel phenolics against photosensitization-induced biological damages” (Bioorg Med Chem, 2008).

Columns and labels:
Liver [1] = test: Protection against 30 mins photoirradiation-induced lipid peroxidation damage in rat liver mitochondria assessed as prevention of TBARS formation at 180 uM; format: functional
How it was run: (§1)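 Rat liver mitochondria (0.5 mg protein/mL final) with methylene blue (50 µg/mL) and test agent in KH₂PO₄–KOH buffer pH 7.4, held at 37 °C and irradiated 30 min with a 100 W tungsten lamp (32.45 W m⁻²). TBARS were measured after 15 min boiling with TBA/TCA/EDTA/HCl reagent, centrifugation and A532 against a malonaldehyde standard. Unirradiated endogenous TBARS were subtracted. Results are % protection, mean ± SEM, n = 5.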

Liver [2] = test: Protection against 30 mins photoirradiation-induced lipid peroxidation damage in rat liver mitochondria assessed as prevention of TBARS formation at 30 uM; format: functional; how it was run: as §1
Liver [3] = test: Protection against 30 mins photoirradiation-induced damage in rat liver mitochondria assessed as reduction of lipid hydroperoxide formation at 180 uM; format: functional; set-up: scale not given: the % may be the effect or the level left
How it was run: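 Lipid hydroperoxide read-out: mitochondrial protein (0.5 mg/mL) plus methylene blue (50 µg/mL) with test agent at 180 µM added before a 30 min photo-irradiation. LOOH was quantified as absorbance at 560 nm. Mean ± SEM, n = 5.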

Liver [4] = test: Protection against 30 mins photoirradiation-induced lipid peroxidation damage in rat liver mitochondria assessed as prevention of TBARS formation at 60 uM; format: functional; how it was run: as §1
Liver [5] = test: Protection against 30 mins photoirradiation-induced lipid peroxidation damage in rat liver mitochondria assessed as prevention of TBARS formation at 2 mM; format: functional; how it was run: as §1
Liver [6] = test: Protection against photoirradiation-induced lipid peroxidation damage in rat liver mitochondria at 10 mM; format: functional; how it was run: as §1
Liver [7] = test: Protection against photoirradiation-induced lipid peroxidation damage in rat liver mitochondria at 100 mM; format: functional; how it was run: as §1
[8] = Cytotoxicity against mouse L929 cells assessed as survival at 20 uM after 20 hrs by MTT method relative to control; format: cell-based; conditions: read-out: Survival
L929 [9] = test: Prevention of 15 mins photoirradiation-induced damage in mouse L929 cells assessed as survival at 5 uM by MTT assay; format: functional; conditions: L929, light or radiation study, 0.25 h, read-out: Survival
L929 [10] = test: Prevention of 15 mins photoirradiation-induced damage in mouse L929 cells assessed as survival at 10 uM by MTT assay; format: functional; conditions: L929, light or radiation study, 0.25 h, read-out: Survival
L929 [11] = test: Prevention of 10 mins photoirradiation-induced damage in mouse L929 cells assessed as survival at 5 uM by MTT assay; format: functional; conditions: L929, light or radiation study, read-out: Survival
L929 [12] = test: Prevention of 5 mins photoirradiation-induced damage in mouse L929 cells assessed as survival at 5 uM by MTT assay; format: functional; conditions: L929, light or radiation study, read-out: Survival
L929 [13] = test: Prevention of 10 mins photoirradiation-induced damage in mouse L929 cells assessed as survival at 10 uM by MTT assay; format: functional; conditions: L929, light or radiation study, read-out: Survival
L929 [14] = test: Prevention of 5 mins photoirradiation-induced damage in mouse L929 cells assessed as survival at 10 uM by MTT assay; format: functional; conditions: L929, light or radiation study, read-out: Survival
[15] = Cytotoxicity against mouse L929 cells assessed as survival at 10 uM after 20 hrs by MTT method relative to control; format: cell-based; conditions: read-out: Survival
L929 [16] = test: Prevention of 15 mins photoirradiation-induced damage in mouse L929 cells assessed as survival at 9 uM by MTT assay; format: functional; conditions: L929, light or radiation study, 0.25 h, read-out: Activity
How it was run: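 L929 mouse fibroblasts (RPMI 1640, 10% heat-inactivated FCS, 37 °C, 5% CO₂) were seeded at 2 × 10⁴ cells/well, preincubated with test agent in serum-free RPMI for 2 h, then given methylene blue (9 or 18 µM) in PBS for 2 h. Cells were washed and exposed to a 100 W tungsten lamp at room temperature for 0–15 min, then grown in 10% FCS RPMI for 72 h. Viability was measured by MTT (0.5 mg/mL, 4 h), SDS lysis and A550; n = 5.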

[17] = Cytotoxicity against mouse L929 cells assessed as survival at 5 uM after 20 hrs by MTT method relative to control; format: cell-based; conditions: read-out: Survival
[18] = Cytotoxicity against mouse L929 cells assessed as survival at 18 uM after 20 hrs by MTT method relative to control; format: cell-based; conditions: read-out: Survival
[19] = Cytotoxicity against mouse L929 cells assessed as survival at 9 uM after 20 hrs by MTT method relative to control; format: cell-based; conditions: read-out: Survival
L929 [20] = test: Prevention of 10 mins photoirradiation-induced damage in mouse L929 cells assessed as survival at 18 uM by MTT assay; format: functional; conditions: L929, light or radiation study, read-out: Survival
L929 [21] = test: Prevention of 15 mins photoirradiation-induced damage in mouse L929 cells assessed as survival at 18 uM by MTT assay; format: functional; conditions: L929, light or radiation study, 0.25 h, read-out: Survival
L929 [22] = test: Prevention of 5 mins photoirradiation-induced damage in mouse L929 cells assessed as survival at 18 uM by MTT assay; format: functional; conditions: L929, light or radiation study, read-out: Survival

## C=CCc1ccc(OC)c(O)c1
Liver [1]
  Activity: 72%
Liver [2]
  Activity: 22%
Liver [3]
  Activity: 61.5%
Liver [4]
  Activity: 40%

## COc1cc(C=O)ccc1O
Liver [5]
  Activity: 34%

## N[C@@H](CCC(=O)N[C@@H](CS)C(=O)NCC(=O)O)C(=O)O
Liver [6]
  Activity: 35.6%

## O=C1O[C@H]([C@@H](O)CO)C(O)=C1O
Liver [6]
  Activity: 25.7%

## OC[C@@H](O)[C@@H](O)[C@H](O)[C@H](O)CO
Liver [7]
  Activity: 20.1%

## C=CCc1ccc(O)c(O)c1 [HYDROXYCHAVICOL]
[8]
  viability at 20 h, 20 µM: 75.7%
L929 [9]
  viability at 5 µM: 85.4%
L929 [10]
  viability at 10 µM: 82.9%
Liver [1]
  Activity: 86%
L929 [11]
  viability at 5 µM: 88.3%
Liver [2]
  Activity: 32%
L929 [12]
  viability at 5 µM: 89.1%
L929 [13]
  viability at 10 µM: 92.2%
Liver [3]
  Activity: 87%
Liver [4]
  Activity: 48%
L929 [14]
  viability at 10 µM: 94.2%
[15]
  viability at 20 h, 10 µM: 96.5%
L929 [16]
  viability at 9 µM: 6%
[17]
  viability at 20 h, 5 µM: 96.2%

## CN(C)c1ccc2nc3ccc(N(C)C)cc3[s+]c2c1 [METHYLENE BLUE ANHYDROUS]
[18]
  viability at 20 h, 18 µM: 95.3%
[19]
  viability at 20 h, 9 µM: 102%
L929 [20]
  viability at 18 µM: 64.4%
L929 [21]
  viability at 18 µM: 48.9%
L929 [22]
  viability at 18 µM: 67.6%
L929 [16]
  viability at 9 µM: 14%
